Measured values taken from ChEMBL document CHEMBL3751737, “Synthesis, antibacterial and cytotoxic activities of new biflorin-based hydrazones and oximes” (2016).
Converted amounts (≈) assume the structure as drawn. The source made the active and inactive calls. No cut-off for these calls is given here.

How the values were obtained:
Format in all cases: functional
[1] = test system: Escherichia coli; experiment: Antibacterial activity against Escherichia coli ATCC 10536 after 24 hrs by broth microdilution method
How it was run: (§1)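 Broth microdilution in BHI following CLSI M100-S16. Strains were activated in BHI for 24 h at 35 ± 2 °C, adjusted to 0.5 McFarland, and diluted to a final inoculum of 5 x 10^5 CFU/mL. Samples were dissolved in water/DMSO and tested at final 512-8 µg/mL, in triplicate. Plates were incubated 24 h at 35 ± 2 °C, then 0.01% resazurin was added. MIC was the lowest concentration preventing the visual blue-to-red change. Amikacin, gentamicin and neomycin served as positive controls.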

[2] = test system: HCT-116; experiment: (§2) Cytotoxicity against human HCT116 cells assessed as growth inhibition at 5 ug/ml after 72 hrs by MTT assay
How it was run: (§3)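 Cells were maintained in RPMI 1640 with 10% FBS and 1% antibiotic at 37 °C under 5% CO2. Samples were dissolved in DMSO and tested at a single 5 µg/mL for 72 h. Viability was read by MTT: 3 h incubation, formazan dissolved in DMSO, absorbance at 595 nm. Results were graded on an intensity scale.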

[3] = test system: Staphylococcus aureus; experiment: Antibacterial activity against Staphylococcus aureus ATCC 25923 after 24 hrs by broth microdilution method; how it was run: as §1
[4] = test system: SF-295; experiment: (§4) Cytotoxicity against human SF295 cells assessed as growth inhibition at 5 ug/ml after 72 hrs by MTT assay
How it was run: (§5)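 Cells were grown in RPMI 1640 with 10% FBS and 1% antibiotic at 37 °C under 5% CO2, and seeded at 0.1 x 10^6 cells/mL. Samples were dissolved in DMSO and tested at 5 µg/mL for 72 h. MTT was added for 3 h, the precipitate was dissolved in DMSO, and absorbance was read at 595 nm. Potential was rated on an intensity scale.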

[5] = test system: Escherichia coli; experiment: Antibacterial activity against Escherichia coli 27 after 24 hrs by broth microdilution method; how it was run: as §1
[6] = test system: Proteus vulgaris; experiment: Antibacterial activity against Proteus vulgaris ATCC 13315 after 24 hrs by broth microdilution method; how it was run: as §1
[7] = test system: OVCAR-8; experiment: (§6) Cytotoxicity against human OVCAR8 cells assessed as growth inhibition at 5 ug/ml after 72 hrs by MTT assay; how it was run: as §5
[8] = test system: Staphylococcus aureus; experiment: Antibacterial activity against Staphylococcus aureus 358 after 24 hrs by broth microdilution method; how it was run: as §1
[9] = test system: Enterococcus faecalis; experiment: Antibacterial activity against Enterococcus faecalis ATCC 4083 after 24 hrs by broth microdilution method; how it was run: as §1
[10] = test system: Vibrio cholerae; experiment: Antibacterial activity against Vibrio cholerae ATCC 15748 after 24 hrs by broth microdilution method; conditions: ATCC 15748, 24 h
[11] = as §2; conditions: HCT-116, 72 h, read-out: GI; how it was run: as §3
[12] = test system: Staphylococcus aureus; experiment: Antibacterial activity against Staphylococcus aureus ATCC 12692 after 24 hrs by broth microdilution method; conditions: ATCC 12692, 24 h
[13] = test system: Bacillus cereus; experiment: Antibacterial activity against Bacillus cereus ATCC 33018 after 24 hrs by broth microdilution method; conditions: ATCC 33018, 24 h
[14] = test system: Klebsiella pneumoniae; experiment: Antibacterial activity against Klebsiella pneumoniae ATCC 10031 after 24 hrs by broth microdilution method; conditions: ATCC 10031, 24 h
[15] = as §4; conditions: SF-295, 72 h, read-out: GI; how it was run: as §5
[16] = test system: Staphylococcus aureus; experiment: Antibacterial activity against Staphylococcus aureus ATCC 6538 after 24 hrs by broth microdilution method; conditions: ATCC 6538, 24 h
[17] = test system: Aeromonas caviae; experiment: Antibacterial activity against Aeromonas caviae ATCC 15468 after 24 hrs by broth microdilution method; conditions: ATCC 15468, 24 h
[18] = test system: Pseudomonas aeruginosa; experiment: Antibacterial activity against Pseudomonas aeruginosa ATCC 15442 after 24 hrs by broth microdilution method; conditions: ATCC 15442, 24 h
[19] = test system: Staphylococcus aureus; experiment: Antibacterial activity against Staphylococcus aureus ATCC 12624 after 24 hrs by broth microdilution method; conditions: ATCC 12624, 24 h
[20] = test system: Shigella flexneri; experiment: Antibacterial activity against Shigella flexneri ATCC 12022 after 24 hrs by broth microdilution method; conditions: ATCC 12022, 24 h
[21] = test system: Listeria monocytogenes; experiment: Antibacterial activity against Listeria monocytogenes ATCC 19117 after 24 hrs by broth microdilution method; conditions: ATCC 19117, 24 h
[22] = as §6; conditions: OVCAR-8, 72 h, read-out: GI; how it was run: as §5
[23] = test system: Escherichia coli; experiment: Antibacterial activity against Escherichia coli ATCC 25922 after 24 hrs by broth microdilution method; conditions: ATCC 25922, 24 h
[24] = Staphylococcus aureus, 358, 24 h

Compound | MIC ([1]; ATCC 10536, 24 h) | growth inhibition (GI) [2] | MIC ([3]; ATCC 25923, 24 h) | growth inhibition (GI) [4] | MIC ([5]; Escherichia coli, 27, 24 h) | MIC ([6]; ATCC 13315, 24 h) | growth inhibition (GI) [7] | MIC [8, 24] | MIC ([9]; ATCC 4083, 24 h) | also measured
CC(C)=CCCC1=COC2=C(C)C(=O)/C(=N\Nc3ccccc3)c3c(C)ccc1c32 | ≥ 1020 µg/mL | inactive | 256 µg/mL (≈ 642 µM) | inactive | ≥ 1020 µg/mL | ≥ 1020 µg/mL | inactive | ≥ 1020 µg/mL | 512 µg/mL (≈ 1280 µM) | 
CCO/N=C1\C(=O)C(C)=C2OC=C(CCC=C(C)C)c3ccc(C)c1c32 | 512 µg/mL (≈ 1460 µM) | inactive | 32 µg/mL (≈ 91.1 µM) | inactive | 128 µg/mL (≈ 364 µM) | 512 µg/mL (≈ 1460 µM) | inactive | 64 µg/mL (≈ 182 µM) | 16 µg/mL (≈ 45.5 µM) | 
CC(C)=CCCC1=COC2=C(C)C(=O)C(=O)c3c(C)ccc1c32 | 128 µg/mL (≈ 415 µM) |  | 64 µg/mL (≈ 208 µM) |  | 256 µg/mL (≈ 830 µM) | 16 µg/mL (≈ 51.9 µM) |  | 128 µg/mL (≈ 415 µM) | 32 µg/mL (≈ 104 µM) | MIC [10]: ≥ 1020 µg/mL; inhibition of growth at 5 µg/mL [11]: 75%; MIC [12]: ≥ 1020 µg/mL; MIC [13]: ≥ 1020 µg/mL; MIC [14]: ≥ 1020 µg/mL; inhibition of growth at 5 µg/mL [15]: 75%; MIC [16]: ≥ 1020 µg/mL; MIC [17]: ≥ 1020 µg/mL; MIC [18]: ≥ 1020 µg/mL; MIC [19]: ≥ 1020 µg/mL; MIC [20]: ≥ 1020 µg/mL; MIC [21]: ≥ 1020 µg/mL; inhibition of growth at 5 µg/mL [22]: 75%; MIC [23]: ≥ 1020 µg/mL
CO/N=C1\C(=O)C(C)=C2OC=C(CCC=C(C)C)c3ccc(C)c1c32 | ≥ 1020 µg/mL | inactive | 32 µg/mL (≈ 94.8 µM) | inactive | 128 µg/mL (≈ 379 µM) | 64 µg/mL (≈ 190 µM) | inactive | 64 µg/mL (≈ 190 µM) | 32 µg/mL (≈ 94.8 µM) | 
NCC1O[C@H](O[C@H]2[C@@H](O)[C@H](O[C@H]3[C@H](O)[C@@H](N)C[C@@H](N)[C@@H]3O[C@H]3O[C@H](CN)[C@@H](O)[C@H](O)[C@H]3N)O[C@@H]2CO)[C@H](N)[C@@H](O)[C@@H]1O (some centres not stated) | 512 µg/mL (≈ 833 µM) |  | 32 µg/mL (≈ 52.1 µM) |  | 128 µg/mL (≈ 208 µM) | 512 µg/mL (≈ 833 µM) |  | 32 µg/mL (≈ 52.1 µM) | 128 µg/mL (≈ 208 µM) | 
CC(C)=CCCC1=COC2=C(C)C(=O)/C(=N\O)c3c(C)ccc1c32 | ≥ 1020 µg/mL | inactive | 256 µg/mL (≈ 792 µM) | inactive | 512 µg/mL (≈ 1580 µM) | 512 µg/mL (≈ 1580 µM) | inactive | ≥ 1020 µg/mL | 256 µg/mL (≈ 792 µM) | 
GENTAMICIN |  |  |  |  |  |  |  |  |  | MIC [1]: 128 µg/mL; MIC [3]: 32 µg/mL; MIC [5]: 512 µg/mL; MIC [6]: 64 µg/mL; MIC [8]: 8 µg/mL; MIC [9]: 32 µg/mL
CC(C)=CCCC1=COC2=C(C)C(=O)/C(=N\Nc3ccc([N+](=O)[O-])cc3[N+](=O)[O-])c3c(C)ccc1c32 | 512 µg/mL (≈ 1050 µM) | inactive | 512 µg/mL (≈ 1050 µM) | inactive | ≥ 1020 µg/mL | 512 µg/mL (≈ 1050 µM) | inactive | 512 µg/mL (≈ 1050 µM) | 512 µg/mL (≈ 1050 µM) | 
NCC[C@H](O)C(=O)N[C@@H]1C[C@H](N)[C@@H](O[C@H]2O[C@H](CN)[C@@H](O)[C@H](O)[C@H]2O)[C@H](O)[C@H]1O[C@H]1O[C@H](CO)[C@@H](O)[C@H](N)[C@H]1O [AMIKACIN] |  |  | 256 µg/mL (≈ 437 µM) |  | 128 µg/mL (≈ 219 µM) | 512 µg/mL (≈ 874 µM) |  | 256 µg/mL (≈ 437 µM) | 256 µg/mL (≈ 437 µM) | 
